Test results taken from ChEMBL document CHEMBL3046016, “Antifeedant and growth inhibitory effects of some neo-clerodane diterpenoids isolated from Clerodendron species (Verbenaceae) on Earias vitella and Spodoptera litura” (2003).

What was measured:
Type in all cases: functional
Spodoptera litura [1] = experiment: Insecticidal activity against third-instar larval stage of Spodoptera litura in compound-treated castor leaves assessed as total larval duration time at 5 ug/cm2 (reference value: 12.4 +/- 0.48 days)
Earias vittella [2] = experiment: Insecticidal activity against adult Earias vitella assessed as adult emergence at 5 ug/cm3 administered through artificial diet containing Abelmoschus esculentus seed powder (reference value: 88%)
Earias vittella [3] = experiment: Insecticidal activity against adult Earias vitella assessed as adult deformity at 10 ug/cm3 administered through artificial diet containing Abelmoschus esculentus seed powder (reference value: 4%)
Spodoptera litura [4] = experiment: Insecticidal activity against pupal stage of Spodoptera litura in compound-treated castor leaves assessed as pupal weight at 5 ug/cm2 (reference value: 302.4 +/- 5.9 mg)
Spodoptera litura [5] = experiment: Insecticidal activity against adult Spodoptera litura in compound-treated castor leaves assessed as adult emergence at 5 ug/cm2 relative to control
Spodoptera litura [6] = experiment: Insecticidal activity against adult Spodoptera litura in compound-treated castor leaves assessed as adult deformity at 5 ug/cm2 relative to control
Earias vittella [7] = experiment: Insecticidal activity against third-instar larval stage of Earias vitella assessed as larval mortality at 10 ug/cm3 administered through artificial diet containing Abelmoschus esculentus seed powder (reference value: 4%)
Spodoptera litura [8] = experiment: Insecticidal activity against male adult Spodoptera litura in compound-treated castor leaves assessed as adult longevity time at 10 ug/cm2 (reference value: 9.4 +/- 0.48 days)
Spodoptera litura [9] = experiment: Insecticidal activity against adult Spodoptera litura in compound-treated castor leaves assessed as adult deformity at 10 ug/cm2 relative to control
Earias vittella [10] = experiment: Antifeedant activity against third-instar larval stage of Earias vitella assessed as decrease in diet consumption at 5 ug/cm3 administered through artificial diet containing Abelmoschus esculentus seed powder after 24 hr relative to acetone-treated control; set-up: scale not given: the % may be the effect or the level left
How it was run: (§1)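 Artificial diet was modified Klein medium with bhendi (Abelmoschus esculentus) seed powder in place of alfalfa. Compound in acetone was mixed into bhendi meal 12 h before diet preparation so the solvent evaporated. One 3 g diet cube was given to five freshly molted third-instar larvae in a muslin-covered container. After 24 h the cubes were weighed. %AF = 100 − (treated/control)×100.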

Spodoptera litura [11] = experiment: Insecticidal activity against male adult Spodoptera litura in compound-treated castor leaves assessed as adult longevity time at 5 ug/cm2 (reference value: 9.4 +/- 0.48 days)
Earias vittella [12] = experiment: Insecticidal activity against pupal stage of Earias vitella assessed as pupal mortality at 10 ug/cm3 administered through artificial diet containing Abelmoschus esculentus seed powder (reference value: 8%)
Spodoptera litura [13] = experiment: Insecticidal activity against female adult Spodoptera litura in compound-treated castor leaves assessed as adult longevity time at 10 ug/cm2 (reference value: 10 +/- 0.63 days)
Spodoptera littoralis [14] = experiment: Antifeedant activity against Spodoptera littoralis assessed as decrease in diet consumption at 50 ppm after 2 hr by leaf disk assay relative to control; set-up: scale not given: the % may be the effect or the level left
Earias vittella [15] = experiment: Insecticidal activity against pupal stage of Earias vitella assessed as pupal weight at 5 ug/cm3 administered through artificial diet containing Abelmoschus esculentus seed powder (reference value: 88.2 +/- 4.01 mg)
Earias vittella [16] = experiment: Insecticidal activity against adult Earias vitella assessed as adult emergence at 10 ug/cm3 administered through artificial diet containing Abelmoschus esculentus seed powder (reference value: 88%)
Earias vittella [17] = experiment: Insecticidal activity against female adult Earias vitella assessed as adult longevity time at 10 ug/cm3 administered through artificial diet containing Abelmoschus esculentus seed powder (reference value: 8.6 +/- 0.48 days)
Earias vittella [18] = experiment: Insecticidal activity against third-instar larval stage of Earias vitella assessed as total larval duration time at 10 ug/cm3 administered through artificial diet containing Abelmoschus esculentus seed powder (reference value: 8.2 +/- 0.48 days)
Earias vittella [19] = experiment: Insecticidal activity against pupal stage of Earias vitella assessed as pupal duration time at 10 ug/cm3 administered through artificial diet containing Abelmoschus esculentus seed powder (reference value: 6.4 +/- 0.21 days)
Earias vittella [20] = experiment: Insecticidal activity against male adult Earias vitella assessed as adult longevity time at 10 ug/cm3 administered through artificial diet containing Abelmoschus esculentus seed powder (reference value: 8.2 +/- 0.4 days)
Earias vittella [21] = experiment: Insecticidal activity against third-instar larval stage of Earias vitella assessed as larval mortality at 5 ug/cm3 administered through artificial diet containing Abelmoschus esculentus seed powder (reference value: 4%)
Earias vittella [22] = experiment: Insecticidal activity against adult Earias vitella assessed as adult deformity at 5 ug/cm3 administered through artificial diet containing Abelmoschus esculentus seed powder (reference value: 4%)
Spodoptera litura [23] = experiment: Antifeedant activity against third-instar larval stage of Spodoptera litura in compound-treated castor leaves assessed as decrease in diet consumption at 10 ug/cm2 after 24 hr by no-choice leaf disk assay relative to acetone-treated control; set-up: scale not given: the % may be the effect or the level left
How it was run: (§2)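 Larvae were reared on castor leaves at 25 ± 2 °C. In a no-choice test, compound in acetone was painted on the abaxial side of castor leaf disks and air-dried. Five freshly molted third-instar larvae, starved 4 h, were placed per Petri dish with wet cotton. There were five replicates. After 24 h, consumed leaf area was read on a leaf area meter. %AF = 100 − (treated/control)×100.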

Spodoptera litura [24] = experiment: Insecticidal activity against adult Spodoptera litura in compound-treated castor leaves assessed as adult emergence at 10 ug/cm2 relative to control
Spodoptera litura [25] = experiment: Insecticidal activity against pupal stage of Spodoptera litura in compound-treated castor leaves assessed as pupal duration time at 5 ug/cm2 (reference value: 9.2 +/- 0.74 days)
Earias vittella [26] = experiment: Insecticidal activity against pupal stage of Earias vitella assessed as pupal mortality at 5 ug/cm3 administered through artificial diet containing Abelmoschus esculentus seed powder (reference value: 8%)
Spodoptera litura [27] = experiment: Insecticidal activity against pupal stage of Spodoptera litura in compound-treated castor leaves assessed as pupal weight at 10 ug/cm2 (reference value: 302.4 +/- 5.9 mg)
Earias vittella [28] = experiment: Insecticidal activity against male adult Earias vitella assessed as adult longevity time at 5 ug/cm3 administered through artificial diet containing Abelmoschus esculentus seed powder (reference value: 8.2 +/- 0.4 days)
Earias vittella [29] = experiment: Insecticidal activity against third-instar larval stage of Earias vitella assessed as total larval duration time at 5 ug/cm3 administered through artificial diet containing Abelmoschus esculentus seed powder (reference value: 8.2 +/- 0.48 days)
Spodoptera litura [30] = experiment: Insecticidal activity against third-instar larval stage of Spodoptera litura in compound-treated castor leaves assessed as total larval duration time at 10 ug/cm2 (reference value: 12.4 +/- 0.48 days)
Spodoptera litura [31] = experiment: Insecticidal activity against female adult Spodoptera litura in compound-treated castor leaves assessed as adult longevity time at 5 ug/cm2 (reference value: 10 +/- 0.63 days)
Earias vittella [32] = experiment: Insecticidal activity against female adult Earias vitella assessed as adult longevity time at 5 ug/cm3 administered through artificial diet containing Abelmoschus esculentus seed powder (reference value: 8.6 +/- 0.48 days)
Earias vittella [33] = experiment: Antifeedant activity against third-instar larval stage of Earias vitella assessed as decrease in diet consumption at 10 ug/cm3 administered through artificial diet containing Abelmoschus esculentus seed powder after 24 hr relative to acetone-treated control; set-up: scale not given: the % may be the effect or the level left; how it was run: as §1
Spodoptera litura [34] = experiment: Insecticidal activity against third-instar larval stage of Spodoptera litura in compound-treated castor leaves assessed as larval mortality at 5 ug/cm2 relative to control
Spodoptera litura [35] = experiment: Antifeedant activity against third-instar larval stage of Spodoptera litura in compound-treated castor leaves assessed as decrease in diet consumption at 5 ug/cm2 after 24 hr by no-choice leaf disk assay relative to acetone-treated control; set-up: scale not given: the % may be the effect or the level left; how it was run: as §2
Earias vittella [36] = experiment: Insecticidal activity against pupal stage of Earias vitella assessed as pupal duration time at 5 ug/cm3 administered through artificial diet containing Abelmoschus esculentus seed powder (reference value: 6.4 +/- 0.21 days)
Earias vittella [37] = experiment: Insecticidal activity against pupal stage of Earias vitella assessed as pupal weight at 10 ug/cm3 administered through artificial diet containing Abelmoschus esculentus seed powder (reference value: 88.2 +/- 4.01 mg)
Spodoptera litura [38] = experiment: Insecticidal activity against third-instar larval stage of Spodoptera litura in compound-treated castor leaves assessed as larval mortality at 10 ug/cm2 relative to control
Spodoptera litura [39] = experiment: Insecticidal activity against pupal stage of Spodoptera litura in compound-treated castor leaves assessed as pupal mortality at 10 ug/cm2 relative to control
Spodoptera litura [40] = experiment: Insecticidal activity against pupal stage of Spodoptera litura in compound-treated castor leaves assessed as pupal mortality at 5 ug/cm2 relative to control
Spodoptera litura [41] = experiment: Insecticidal activity against pupal stage of Spodoptera litura in compound-treated castor leaves assessed as pupal duration time at 10 ug/cm2 (reference value: 9.2 +/- 0.74 days)
Spodoptera littoralis [42] = experiment: Antifeedant activity against Spodoptera littoralis assessed as decrease in diet consumption at 200 ppm after 2 hr by leaf disk assay relative to control; set-up: scale not given: the % may be the effect or the level left

With `CC(=O)OC[C@@]12[C@@H](OC(C)=O)C[C@@H](C)[C@](C)([C@@H]3C[C@H]4C=CO[C@H]4O3)[C@H]1CCC[C@]21CO1` [CLERODIN] the Time (Spodoptera litura [1]) was 14.3 days, the Activity (Earias vittella [2]) was 68.6% and the Activity (Earias vittella [3]) was 8%. For the same molecule, the Activity (Spodoptera litura [4]) was 270.2 mg, the Activity (Spodoptera litura [5]) was 64% and the Activity (Spodoptera litura [6]) was 8%. It also gave a mortality (Earias vittella [7]) of 8%, a Time (Spodoptera litura [8]) of 8 days and an Activity (Spodoptera litura [9]) of 9.6%. For the same molecule, the Activity (Earias vittella [10]) was 62.87%, the Time (Spodoptera litura [11]) was 8.4 days and the mortality (Earias vittella [12]) was 32%. It also gave a Time (Spodoptera litura [13]) of 7 days, an Activity (Spodoptera littoralis [14]) of 100% and an Activity (Earias vittella [15]) of 60.4 mg. The Activity (Earias vittella [16]) was 60%, the Time (Earias vittella [17]) was 6.6 days and the Time (Earias vittella [18]) was 9.9 days. It also gave a Time (Earias vittella [19]) of 8 days, a Time (Earias vittella [20]) of 6.4 days and a mortality (Earias vittella [21]) of 4%. It also gave an Activity (Earias vittella [22]) of 4%, an Activity (Spodoptera litura [23]) of 80% and an Activity (Spodoptera litura [24]) of 63.2%. It also gave a Time (Spodoptera litura [25]) of 10.9 days, a mortality (Earias vittella [26]) of 28.5% and an Activity (Spodoptera litura [27]) of 250.2 mg. The Time (Earias vittella [28]) was 6.6 days, the Time (Earias vittella [29]) was 9.4 days and the Time (Spodoptera litura [30]) was 14.8 days. It also gave a Time (Spodoptera litura [31]) of 8 days, a Time (Earias vittella [32]) of 6.8 days and an Activity (Earias vittella [33]) of 72.13%. It also gave a mortality at 5 µg/cm2 (Spodoptera litura [34]) of 24.5%, an Activity (Spodoptera litura [35]) of 72% and a Time (Earias vittella [36]) of 7.2 days. It also gave an Activity (Earias vittella [37]) of 58 mg, a mortality at 10 µg/cm2 (Spodoptera litura [38]) of 35.2% and a mortality at 10 µg/cm2 (Spodoptera litura [39]) of 27%. It also gave a mortality at 5 µg/cm2 (Spodoptera litura [40]) of 27% and a Time (Spodoptera litura [41]) of 11.6 days.

`CC(=O)OC[C@@]12[C@@H](OC(C)=O)C[C@@H](C)[C@](C)([C@@H]3C[C@H]4C=CO[C@H]4O3)[C@H]1CC[C@H](OC(C)=O)[C@]21CO1` [3-EPICARYOPTIN] gave a Time (Spodoptera litura [1]) of 14 days, an Activity (Earias vittella [2]) of 60.4% and an Activity (Earias vittella [3]) of 8%. The Activity (Spodoptera litura [4]) was 261.6 mg, the Activity (Spodoptera litura [5]) was 64.8% and the Activity (Spodoptera litura [6]) was 8.8%. The mortality (Earias vittella [7]) was 12%, the Time (Spodoptera litura [8]) was 6.4 days and the Activity (Spodoptera litura [9]) was 12.8%. It also gave an Activity (Earias vittella [10]) of 73%, a Time (Spodoptera litura [11]) of 7.4 days and a mortality (Earias vittella [12]) of 40%. It also gave a Time (Spodoptera litura [13]) of 6 days, an Activity (Earias vittella [15]) of 57.4 mg and an Activity (Earias vittella [16]) of 52%. The Time (Earias vittella [17]) was 5.8 days, the Time (Earias vittella [18]) was 10.3 days and the Time (Earias vittella [19]) was 10.2 days. The Time (Earias vittella [20]) was 5.6 days, the mortality (Earias vittella [21]) was 8% and the Activity (Earias vittella [22]) was 8%. For the same molecule, the Activity (Spodoptera litura [23]) was 82.6%, the Activity (Spodoptera litura [24]) was 56.8% and the Time (Spodoptera litura [25]) was 11 days. The mortality (Earias vittella [26]) was 30%, the Activity (Spodoptera litura [27]) was 250.2 mg and the Time (Earias vittella [28]) was 5.8 days. It also gave a Time (Earias vittella [29]) of 10 days, a Time (Spodoptera litura [30]) of 14.5 days and a Time (Spodoptera litura [31]) of 7.2 days. For the same molecule, the Time (Earias vittella [32]) was 6.2 days, the Activity (Earias vittella [33]) was 79.76% and the Activity (Spodoptera littoralis [42]) was 100%. For the same molecule, the mortality at 5 µg/cm2 (Spodoptera litura [34]) was 24%, the Activity (Spodoptera litura [35]) was 73.4% and the Time (Earias vittella [36]) was 8.8 days. The Activity (Earias vittella [37]) was 53.2 mg, the mortality at 10 µg/cm2 (Spodoptera litura [38]) was 36% and the mortality at 10 µg/cm2 (Spodoptera litura [39]) was 30%. It also gave a mortality at 5 µg/cm2 (Spodoptera litura [40]) of 26.5% and a Time (Spodoptera litura [41]) of 11.8 days.
